# According to ChEMBL document CHEMBL2093137, “WHO-TDR NTD Screening”:
# What was measured:
# [1] = WHO-TDR: Cytotoxicity; assay type: toxicity, cell-based; conditions: human, MRC5 cells
# Leishmania infantum = experiment: WHO-TDR: Leishmaniasis; assay type: functional, organism-based, Mus musculus; conditions: Macrophage
# In short: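 Values are IC50 figures for antiparasitic potency. They come from a whole-organism screen of a 10,000-compound diverse Life Chemicals library against Leishmania infantum MHOM/MA(BE)/67 amastigotes inside murine peritoneal macrophage host cells.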
# Brugia malayi = experiment: WHO-TDR: Lymphatic Filariasis; assay type: functional; set-up: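 tested at 10 µM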
# In short: (§1)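 Whole-organism screen of a 10,000-compound diverse library from Life Chemicals, filtered for drug-likeness and reactive groups, against Brugia malayi microfilariae. The assay followed previously published standard procedures, with reference drugs as positive controls. Activity is reported as percent inhibition and as IC50.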
# [2] = tested on: Trypanosoma brucei brucei; experiment: WHO-TDR: Human African Trypanosomiasis (HAT); assay type: functional, organism-based; conditions: Squib-427
# In short: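 Values are IC50 figures for antiparasitic potency. They come from a whole-organism screen of 10,000 diverse Life Chemicals compounds against bloodstream-form Trypanosoma brucei (Squib 427 strain).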
# Plasmodium falciparum K1 = experiment: WHO-TDR: Malaria; assay type: functional, organism-based, Homo sapiens; conditions: Erythrocyte
# In short: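 Values are IC50 figures for antiplasmodial potency. They come from a whole-organism screen of 10,000 diverse Life Chemicals compounds against Plasmodium falciparum K1 growing inside human red blood cells, run by previously published standard procedures.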
# Onchocerca lienalis = experiment: WHO-TDR: Onchocerciasis; assay type: functional; set-up: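 at 12.5 µM on microfilariae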
# In short: as §1, with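 “microfilariae of Onchocerca ochengi or Onchocerca lienalis, used as animal-pathogen stand-ins for the human parasite.” for “Brugia malayi microfilariae.”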
# Trypanosoma cruzi = experiment: WHO-TDR: Chagas disease; assay type: functional, organism-based, Homo sapiens; conditions: MRC5
# In short: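 A diverse library of 10,000 compounds from Life Chemicals, filtered for drug-likeness and reactive groups, was screened against intracellular amastigotes of Trypanosoma cruzi Tulahuen CL2 beta-galactosidase strain. The parasites were grown in MRC-5SV2 human lung fibroblast host cells, and a reference drug served as positive control under previously published standard procedures. Antiparasitic potency is given as IC50.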
# Schistosoma mansoni = experiment: WHO-TDR: Schistosomiasis; assay type: functional; set-up: concentration or dose not given beside the values
# In short: as §1, with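 “larval and/or adult worms of Schistosoma mansoni Puerto Rican strain.” for “Brugia malayi microfilariae.”, “with a” for “with”, “drug” for “drugs”, “control.” for “controls.”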
IC50 (Leishmania infantum),IC50 [2],IC50 (Plasmodium falciparum K1),SMILES,IC50 [1],% Inhibition (Brugia malayi),% Inhibition (Onchocerca lienalis),IC50 (Trypanosoma cruzi),% Inhibition (Schistosoma mansoni)
0.418 µg/mL,4.08 µg/mL,> 12.9 µg/mL,COc1ccc(Cl)c2sc(N(CCCN(C)C)C(=O)c3ccco3)nc12,4.17 µg/mL,0%,0%,1.36 µg/mL,0%
0.51 µg/mL,5.66 µg/mL,> 15.8 µg/mL,COc1ccc(Cl)c2sc(N(CCCN(C)C)C(=O)c3ccc(Br)s3)nc12,6.71 µg/mL,0%,0%,1.77 µg/mL,100%
> 9.4 µg/mL,0.308 µg/mL,2.97 µg/mL,O=C(Cc1ccc(F)cc1)Nc1nc(-c2ccccn2)cs1,> 9.4 µg/mL,0%,23.33%,0.334 µg/mL,0%
> 16.3 µg/mL,5.21 µg/mL,3.81 µg/mL,Cc1ccc2sc(N(CCN(C)C)C(=O)C3CCN(S(=O)(=O)c4cccs4)CC3)nc2c1C,1.94 µg/mL,0%,16.32%,0.772 µg/mL,0%
> 13 µg/mL,> 13 µg/mL,> 13 µg/mL,O=C(Nc1nc(-c2ccccn2)cs1)C1CCN(S(=O)(=O)c2cccs2)CC1,> 13 µg/mL,0%,9.31%,0.434 µg/mL,0%
1.98 µg/mL,4.37 µg/mL,10.5 µg/mL,O=C(/C=C/c1cccs1)N(CCCN1CCOCC1)c1nc2ccccc2s1,> 13.5 µg/mL,0%,16.32%,4.43 µg/mL,0%
> 13.6 µg/mL,> 13.6 µg/mL,11 µg/mL,CCOc1ccc2nc(N(Cc3cccnc3)C(=O)CSc3ccc(F)cc3)sc2c1,> 13.6 µg/mL,0%,26.7%,0.223 µg/mL,0%
> 12.6 µg/mL,> 12.6 µg/mL,> 12.6 µg/mL,Cc1ccc2sc(N(Cc3cccnc3)C(=O)CSc3ccccc3)nc2c1C,> 12.6 µg/mL,0%,0%,0.938 µg/mL,0%
> 11.9 µg/mL,3.86 µg/mL,> 11.9 µg/mL,Cc1ccccc1Cn1cc(C(=O)Nc2cccc(Br)c2)ccc1=O,9.51 µg/mL,0%,26.7%,0.553 µg/mL,0%
1.96 µg/mL,> 13.4 µg/mL,> 13.4 µg/mL,O=C(COc1ccccc1)Oc1ccc2nc(N3CCN(c4ccccc4)CC3)sc2c1,> 13.4 µg/mL,0%,0%,9.76 µg/mL,0%
0.223 µg/mL,> 15 µg/mL,> 15 µg/mL,CCCCN(C)S(=O)(=O)c1ccc(C(=O)N2CCN(c3nc4c(C)ccc(C)c4s3)CC2)cc1,> 15 µg/mL,16.67%,13.3%,> 15 µg/mL,0%
> 10.5 µg/mL,> 10.5 µg/mL,3.18 µg/mL,CCCn1/c(=N/C(=O)C2=COCCO2)sc2c(C)ccc(OC)c21,> 10.5 µg/mL,0%,20%,0.89 µg/mL,0%
1.09 µg/mL,> 11.5 µg/mL,> 11.5 µg/mL,COc1ccc(-c2ccc(NS(=O)(=O)c3ccc(Cl)s3)cc2)nn1,> 11.5 µg/mL,16.67%,0%,> 11.5 µg/mL,0%
0.39 µg/mL,0.35 µg/mL,1.74 µg/mL,CN(C)CCCN(C(=O)/C=C/c1ccccc1)c1nc2ccccc2s1,3.81 µg/mL,0%,25.05%,0.406 µg/mL,100%
> 13.8 µg/mL,4.37 µg/mL,5.41 µg/mL,CN(C)CCCN(C(=O)c1ccc(Br)s1)c1nc2ccccc2s1,> 13.8 µg/mL,0%,11.35%,0.791 µg/mL,0%
4.32 µg/mL,> 13.3 µg/mL,> 13.3 µg/mL,O=C(COc1ccc(Cl)cc1Cl)N(Cc1ccccn1)c1nc2ccccc2s1,> 13.3 µg/mL,0%,0%,0.863 µg/mL,0%
3.7 µg/mL,> 11.4 µg/mL,7.58 µg/mL,O=C(c1c(F)cccc1F)N(Cc1ccccn1)c1nc2ccccc2s1,2.13 µg/mL,0%,4.601%,0.546 µg/mL,0%
> 12.2 µg/mL,> 12.2 µg/mL,11.3 µg/mL,O=C(CCSc1ccccc1)N(Cc1ccccn1)c1nc2ccccc2s1,> 12.2 µg/mL,0%,11.35%,0.466 µg/mL,0%
0.461 µg/mL,> 14.2 µg/mL,10.9 µg/mL,O=C(Cn1c(S(=O)(=O)Cc2ccccc2)nc2ccccc21)N1CCN(c2ccccc2)CC1,> 14.2 µg/mL,0%,11.35%,> 14.2 µg/mL,0%
> 10.6 µg/mL,0.856 µg/mL,> 10.6 µg/mL,CSc1ccccc1-c1nnc(NC(=O)c2ccc(Cl)s2)o1,> 10.6 µg/mL,0%,86.4%,0.416 µg/mL,0%
6.77 µg/mL,0.656 µg/mL,> 9.94 µg/mL,CCSc1ccccc1C(=O)Nc1nnc(-c2cccs2)o1,5.3 µg/mL,0%,20%,0.413 µg/mL,0%
0.405 µg/mL,0.395 µg/mL,> 12.5 µg/mL,CCS(=O)(=O)c1cccc(C(=O)Nc2nc3c(s2)CSc2ccccc2-3)c1,4 µg/mL,0%,46.7%,0.412 µg/mL,75%
4.53 µg/mL,0.432 µg/mL,0.506 µg/mL,COc1ccc(C)c2sc(N(CCCN(C)C)C(=O)c3ccccc3SC)nc12,4.42 µg/mL,0%,13.3%,5.29 µg/mL,0%
> 11.7 µg/mL,3.69 µg/mL,4.56 µg/mL,O=C(Nc1ccc2c(c1)N(C(=O)C1CC1)CCC2)c1cccc(C(F)(F)F)c1,> 11.7 µg/mL,0%,13.3%,0.808 µg/mL,0%
> 11.4 µg/mL,6.35 µg/mL,> 11.4 µg/mL,CCCc1cc(=O)n(CC(=O)Nc2ccc(C)cc2)c(-n2nc(C)cc2C)n1,10.5 µg/mL,0%,27.7%,0.764 µg/mL,0%
> 13.3 µg/mL,0.643 µg/mL,3.81 µg/mL,CC(=O)c1cccc(Nc2nc(Nc3ccc(F)c(Cl)c3)nc(N3CCOCC3)n2)c1,5.32 µg/mL,0%,0%,0.465 µg/mL,25%
4.32 µg/mL,0.422 µg/mL,1.19 µg/mL,COc1ccc(Nc2nc(Nc3ccccc3OC)nc(N3CCOCC3)n2)cc1,2.08 µg/mL,0%,0%,3.98 µg/mL,0%
4.3 µg/mL,0.42 µg/mL,1.06 µg/mL,Cc1cccc(Nc2nc(Nc3ccc4c(c3)OCO4)nc(N3CCOCC3)n2)c1,1.82 µg/mL,0%,0%,2.05 µg/mL,0%
0.377 µg/mL,> 11.6 µg/mL,> 11.6 µg/mL,COc1ccc(Cl)c2sc(NC(=O)c3ccc(Cl)cc3Cl)nc12,4.96 µg/mL,0%,0%,3.62 µg/mL,0%
0.366 µg/mL,3.57 µg/mL,> 11.3 µg/mL,COc1ccc(Cl)c2sc(NC(=O)c3ccc4c(c3)OCCO4)nc12,3.43 µg/mL,0%,53.4%,0.702 µg/mL,0%

SMILES,IC50 (Leishmania infantum),IC50 [2],IC50 (Plasmodium falciparum K1),IC50 [1],% Inhibition (Brugia malayi),% Inhibition (Onchocerca lienalis),IC50 (Trypanosoma cruzi),% Inhibition (Schistosoma mansoni)
O=C(Nc1ccncc1)c1cccn(Cc2ccc(F)cc2)c1=O,> 9.7 µg/mL,> 9.7 µg/mL,> 9.7 µg/mL,2.53 µg/mL,0%,-1%,0.45 µg/mL,0%
